ChEMBL document CHEMBL1811757, “Discovery of naturally occurring aurones that are potent allosteric inhibitors of hepatitis C virus RNA-dependent RNA polymerase” (J Med Chem, 2011)
Active and inactive are the calls of the source. No cut-off for these calls is given here.

Experiments:
[1] = Inhibition of HCV genotype 1b J4 N-terminal His-tagged NS5Bdelta21 polymerase expressed in Escherichia coli C41(DE3) assessed as amount of double-stranded RNA synthesis; parameters: species or system Hepatitis C virus isolate HC-J4
HEK293 = assay: Cytotoxicity against human HEK293 cells up to 512 uM after 72 hrs by MTT assay; format: cell-based; settings: hek293, 72 h
Summary of the method: (§1)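 Cells trypsinized in exponential growth and plated at 2000 (HuH7) or 1000 (HEK293) per well. Allowed to attach 96 h at 37°C, 5% CO2. Drug diluted in medium with 1% DMSO final, then 72 h at 37°C, 5% CO2. Viability read by MTT colorimetric assay.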

[2] = test system: Hepatitis C virus isolate HC-J4; assay: Inhibition of HCV genotype 1b J4 N-terminal His-tagged NS5Bdelta21 polymerase expressed in Escherichia coli C41(DE3) assessed as amount of double-stranded RNA synthesis at 20 uM
Huh-7 = assay: Cytotoxicity against human HuH7 cells up to 512 uM after 72 hrs by MTT assay; format: cell-based; settings: huh-7, 72 h; summary of the method: as §1
Hepatitis C virus = assay: Antiviral activity against HCV JFH-1 assessed as inhibition of viral replication by cell based assay; format: functional, organism-based, Hepacivirus hominis
[3] = test system: RNA-directed RNA polymerase (Hepacivirus hominis), O39930 [M423T]; assay: Inhibition of HCV genotype 1b J4 NS5Bdelta21 polymerase M423T mutant expressed in Escherichia coli C41(DE3) assessed as amount of double-stranded RNA synthesis; settings: Hepatitis C virus isolate HC-J4
Summary of the method: (§2)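 N-terminal His6-tagged NS5BΔ21 (C-terminal 21 residues removed) point mutants, made by site-directed mutagenesis, sequence-verified and purified like wild type: Ni-NTA affinity, imidazole elution, dialysis into Tris pH 7.5/sodium acetate/DTT/EDTA/10% glycerol. Cell-free assay quantifies double-stranded RNA synthesized on poly U homopolymeric template with ATP. IC50 determined per mutant.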

[4] = test system: Hepatitis C virus isolate HC-J4; assay: Ratio of IC50 for HCV genotype 1b J4 NS5Bdelta21 polymerase P495L mutant to IC50 for HCV genotype 1b J4 wild type N-terminal His-tagged NS5Bdelta21 polymerase
Summary of the method: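 IC50 measured in cell-free poly U/ATP double-stranded RNA synthesis assay for purified His-tagged NS5BΔ21 P495L mutant and wild type, both prepared identically by Ni-NTA purification. Mutant IC50 divided by wild-type IC50 and reported as fold difference. A Thumb Pocket I benzimidazole inhibitor served as control.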

[5] = test system: RNA-directed RNA polymerase (Hepacivirus hominis), O39930 [C316Y]; assay: Inhibition of HCV genotype 1b J4 NS5Bdelta21 polymerase C316Y mutant expressed in Escherichia coli C41(DE3) assessed as amount of double-stranded RNA synthesis; settings: Hepatitis C virus isolate HC-J4; summary of the method: as §2
[6] = test system: RNA-directed RNA polymerase (Hepacivirus hominis), O39930 [H95Q]; assay: Inhibition of HCV genotype 1b J4 NS5Bdelta21 polymerase H95Q mutant expressed in Escherichia coli C41(DE3) assessed as amount of double-stranded RNA synthesis; settings: Hepatitis C virus isolate HC-J4; summary of the method: as §2
Chain of RNA-directed RNA polymerase (Hepacivirus hominis), O39930 [H95Q] (O39930 entry or part of it H95Q): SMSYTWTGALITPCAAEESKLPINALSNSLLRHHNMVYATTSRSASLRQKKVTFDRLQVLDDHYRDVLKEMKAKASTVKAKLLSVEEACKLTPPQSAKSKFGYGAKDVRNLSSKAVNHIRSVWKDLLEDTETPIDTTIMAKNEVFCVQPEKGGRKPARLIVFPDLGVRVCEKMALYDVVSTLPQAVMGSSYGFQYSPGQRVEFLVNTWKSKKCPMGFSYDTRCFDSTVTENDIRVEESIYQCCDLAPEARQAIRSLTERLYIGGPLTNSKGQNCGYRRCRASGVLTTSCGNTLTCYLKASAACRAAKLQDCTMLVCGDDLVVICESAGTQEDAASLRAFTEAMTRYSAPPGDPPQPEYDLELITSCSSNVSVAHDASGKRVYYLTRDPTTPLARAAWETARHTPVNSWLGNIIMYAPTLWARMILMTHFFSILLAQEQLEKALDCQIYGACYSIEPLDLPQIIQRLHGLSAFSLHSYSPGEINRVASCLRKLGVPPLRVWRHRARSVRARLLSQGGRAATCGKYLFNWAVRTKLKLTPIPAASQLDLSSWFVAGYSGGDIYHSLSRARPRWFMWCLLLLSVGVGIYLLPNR

Chain of RNA-directed RNA polymerase (Hepacivirus hominis), O39930 [C316Y] (O39930 entry or part of it C316Y): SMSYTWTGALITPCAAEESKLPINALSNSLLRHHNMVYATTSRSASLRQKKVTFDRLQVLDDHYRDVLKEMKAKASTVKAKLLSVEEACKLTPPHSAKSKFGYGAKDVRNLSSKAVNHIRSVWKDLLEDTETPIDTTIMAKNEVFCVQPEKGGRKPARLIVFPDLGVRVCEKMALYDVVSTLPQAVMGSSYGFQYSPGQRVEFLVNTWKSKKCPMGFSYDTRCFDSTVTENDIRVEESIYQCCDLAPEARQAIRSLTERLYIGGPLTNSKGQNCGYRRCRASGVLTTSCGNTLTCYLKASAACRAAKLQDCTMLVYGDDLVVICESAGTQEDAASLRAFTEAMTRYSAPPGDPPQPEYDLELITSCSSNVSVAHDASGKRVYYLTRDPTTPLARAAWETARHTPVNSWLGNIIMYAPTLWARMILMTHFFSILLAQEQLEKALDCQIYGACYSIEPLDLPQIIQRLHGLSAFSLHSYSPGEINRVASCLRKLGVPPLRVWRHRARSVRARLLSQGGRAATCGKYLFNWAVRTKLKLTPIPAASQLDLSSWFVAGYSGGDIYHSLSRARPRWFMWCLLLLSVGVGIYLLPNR
Chain of RNA-directed RNA polymerase (Hepacivirus hominis), O39930 [M423T] (O39930 entry or part of it M423T): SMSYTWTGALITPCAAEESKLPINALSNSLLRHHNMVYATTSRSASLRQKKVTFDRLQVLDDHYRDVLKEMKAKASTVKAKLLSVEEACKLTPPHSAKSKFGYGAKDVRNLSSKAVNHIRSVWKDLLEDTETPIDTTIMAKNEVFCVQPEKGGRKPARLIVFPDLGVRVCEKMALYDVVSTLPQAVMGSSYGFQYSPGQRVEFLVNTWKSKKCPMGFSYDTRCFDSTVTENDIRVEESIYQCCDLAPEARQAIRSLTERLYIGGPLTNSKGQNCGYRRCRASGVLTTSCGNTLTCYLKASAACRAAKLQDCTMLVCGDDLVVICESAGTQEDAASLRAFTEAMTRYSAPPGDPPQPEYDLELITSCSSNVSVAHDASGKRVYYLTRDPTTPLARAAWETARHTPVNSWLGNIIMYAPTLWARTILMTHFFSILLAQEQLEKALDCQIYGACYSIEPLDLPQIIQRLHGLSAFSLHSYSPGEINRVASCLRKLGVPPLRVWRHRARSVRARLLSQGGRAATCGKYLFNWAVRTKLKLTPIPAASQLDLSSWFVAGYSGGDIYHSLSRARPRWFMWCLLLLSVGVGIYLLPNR

| Compound | IC50 [1] [µM] | Activity (HEK293) | inhibition [2] [%] | Activity (Huh-7) | IC50 (Hepatitis C virus) [µM] | inhibition [3] | Ratio IC50 [4] | inhibition [5] | inhibition [6] |
| --- | --- | --- | --- | --- | --- | --- | --- | --- | --- |
| Cc1ccc(/C=C2\Oc3cccc(O)c3C2=O)c(C)c1 | 5.8 | Non-toxic | 64 | Non-toxic | – | – | – | – | – |
| CCCCc1ccc(/C=C2\Oc3cc(OC)cc(OC)c3C2=O)cc1 | > 20 | Non-toxic | 3 | Non-toxic | – | – | – | – | – |
| O=C1/C(=C/c2ccc(O)cc2)Oc2cccc(O)c21 | 5.9 | Non-toxic | 60 | Non-toxic | 18 | Active | 6 | Active | Active |
| O=C1/C(=C/c2ccc(O)cc2)Oc2cc(O)cc(O)c21 | 9.7 | Non-toxic | 61 | Non-toxic | 40 | – | – | – | – |
| COc1cccc(/C=C2\Oc3cc(O)cc(O)c3C2=O)c1OC | > 20 | Non-toxic | 74 | Non-toxic | – | – | – | – | – |
| CN1CCN(c2ccc(/C=C3\Oc4cccc(O)c4C3=O)cc2)CC1 | 3.8 | Non-toxic | 94 | Non-toxic | – | – | – | – | – |
| CCc1ccc(/C=C2\Oc3cc(O)cc(O)c3C2=O)cc1 | 3.6 | Non-toxic | 79 | Non-toxic | – | – | – | – | – |
| O=C1/C(=C/c2ccc(C3CCCCC3)cc2)Oc2cc(O)cc(O)c21 | 2.3 | Non-toxic | 92 | Non-toxic | – | – | – | – | – |
| CCCCc1ccc(/C=C2\Oc3cc(O)cc(O)c3C2=O)cc1 | 2.5 | Non-toxic | 93 | Non-toxic | – | – | – | – | – |
| O=C1/C(=C/c2ccc(C3CCCCC3)cc2)Oc2cc(OCc3ccccc3)cc(OCc3ccccc3)c21 | > 20 | Non-toxic | 3 | Non-toxic | – | – | – | – | – |
| O=C1/C(=C/c2ccc(O)cc2O)Oc2cccc(O)c21 | 2.6 | Non-toxic | 94 | Non-toxic | – | – | – | – | – |
| O=C1/C(=C/c2ccc(F)cc2F)Oc2cccc(F)c21 | > 20 | Non-toxic | 10 | Non-toxic | – | – | – | – | – |
| COc1cc(OC)c2c(c1)O/C(=C\c1ccc(C3CCCCC3)cc1)C2=O | > 20 | Non-toxic | 2 | Non-toxic | – | – | – | – | – |
| CC(C)c1ccc(/C=C2\Oc3cc(O)cc(O)c3C2=O)cc1 | 3.1 | Non-toxic | 78 | Non-toxic | – | – | – | – | – |
| CC(C)c1ccc(/C=C2\Oc3cccc(O)c3C2=O)cc1 | > 20 | Non-toxic | 29.9 | Non-toxic | – | – | – | – | – |
| O=C1/C(=C/c2ccccc2)Oc2cc(O)cc(O)c21 | 15.1 | Non-toxic | 59 | Non-toxic | – | – | – | – | – |
| COc1ccc(/C=C2\Oc3cccc(O)c3C2=O)c(OC)c1 | 9.7 | Non-toxic | 75 | Non-toxic | – | – | – | – | – |
| COc1ccc(/C=C2\Oc3cc(O)cc(O)c3C2=O)c(OC)c1OC | > 20 | Non-toxic | 50 | Non-toxic | – | – | – | – | – |
| O=C1/C(=C/c2ccccc2O)Oc2cccc(O)c21 | 11.1 | Non-toxic | 56 | Non-toxic | – | – | – | – | – |
| COc1cc(OC)c2c(c1)O/C(=C\c1ccccc1O)C2=O | > 20 | Non-toxic | 0.7 | Non-toxic | – | – | – | – | – |
| O=C1/C(=C/c2ccccc2O)Oc2cc(O)ccc21 | > 20 | Non-toxic | 18 | Non-toxic | – | – | – | – | – |

| Compound | IC50 [1] [µM] | Activity (HEK293) | inhibition [2] [%] | Activity (Huh-7) | IC50 (Hepatitis C virus) [µM] | inhibition [3] | Ratio IC50 [4] | inhibition [5] | inhibition [6] |
| --- | --- | --- | --- | --- | --- | --- | --- | --- | --- |
| O=C1/C(=C/c2ccc(O)cc2)Oc2cc(O)ccc21 | > 20 | Non-toxic | 35 | Non-toxic | – | – | – | – | – |
| CCCCn1cc(/C=C2\Oc3cc(O)cc(O)c3C2=O)c2ccccc21 | 2.2 | Non-toxic | 95 | Non-toxic | – | – | – | – | – |
| COc1cc(OC)c2c(c1)O/C(=C\c1ccc(C)cc1C)C2=O | > 20 | Non-toxic | 14 | Non-toxic | – | – | – | – | – |
| CC(=O)Nc1ccc(-c2ccc(Cl)cc2)c(COc2ccc(-c3nc4cc(C(=O)O)ccc4n3C3CCCCC3)cc2)c1 | – | – | – | – | – | – | 10 | – | – |
| O=C1/C(=C/c2ccccc2F)Oc2cccc(O)c21 | > 20 | Non-toxic | 58 | Non-toxic | – | – | – | – | – |
| O=C1/C(=C/c2ccc(N3CCOCC3)cc2)Oc2cc(O)cc(O)c21 | 11.4 | Non-toxic | 66 | Non-toxic | – | – | – | – | – |
| CCCCc1ccc(/C=C2\Oc3cc(F)cc(F)c3C2=O)cc1 | > 20 | Non-toxic | – | Non-toxic | – | – | – | – | – |
| O=C1/C(=C/c2cccc(O)c2)Oc2cccc(O)c21 | > 20 | Non-toxic | 37 | Non-toxic | – | – | – | – | – |
| O=C1/C(=C/c2ccccc2O)Oc2cc(O)cc(O)c21 | > 20 | Non-toxic | 33 | Non-toxic | – | – | – | – | – |
| COc1cccc(OC)c1/C=C1\Oc2cccc(O)c2C1=O | > 20 | Non-toxic | 47 | Non-toxic | – | – | – | – | – |
| O=C1/C(=C/c2ccc(O)c(O)c2)Oc2cc(O)cc(O)c21 [AUREUSIDIN] | 5.4 | – | 85 | – | – | – | – | – | – |
| O=C1/C(=C/c2ccc(F)cc2)Oc2cc(O)cc(O)c21 | 11.2 | Non-toxic | 80 | Non-toxic | – | – | – | – | – |
| CCCCc1ccc(/C=C2\Oc3ccccc3C2=O)cc1 | > 20 | Non-toxic | – | Non-toxic | – | – | – | – | – |
| O=C1/C(=C/c2ccc(O)cc2O)Oc2cc(O)cc(O)c21 | 5.8 | Non-toxic | 81 | Non-toxic | – | – | – | – | – |
| O=C1/C(=C/c2cccc(O)c2)Oc2cc(O)ccc21 | > 20 | Non-toxic | 10 | Non-toxic | – | – | – | – | – |
| COc1cc(OC)c(/C=C2\Oc3cccc(O)c3C2=O)c(OC)c1 | > 20 | Non-toxic | 52 | Non-toxic | – | – | – | – | – |
| CC(C)(C)c1ccc(/C=C2\Oc3cccc(O)c3C2=O)cc1 | > 20 | Non-toxic | 60.8 | Non-toxic | – | – | – | – | – |
| COc1cc(OC)c2c(c1)O/C(=C\c1ccc(O)cc1)C2=O | > 20 | Non-toxic | 37 | Non-toxic | – | – | – | – | – |
| O=C1/C(=C/c2ccccc2)Oc2cccc(O)c21 | 14.6 | Non-toxic | 57 | Non-toxic | – | – | – | – | – |
| COc1cc(OC)c2c(c1)O/C(=C\c1cccc(O)c1)C2=O | > 20 | Non-toxic | 11 | Non-toxic | – | – | – | – | – |
| CCCCc1ccc(/C=C2\Oc3cccc(O)c3C2=O)cc1 | > 20 | Non-toxic | 42.7 | Non-toxic | – | – | – | – | – |
